The values that follow come from ChEMBL document CHEMBL4765226, “Identification of a Human Toll-Like Receptor (TLR) 8-Specific Agonist and a Functional Pan-TLR Inhibitor in 2-Aminoimidazoles” (J Med Chem, 2016).

The target in test [1] is T1, Toll-like receptor 7 (Homo sapiens) (UniProt Q9NYK1).
T1 sequence (whole entry): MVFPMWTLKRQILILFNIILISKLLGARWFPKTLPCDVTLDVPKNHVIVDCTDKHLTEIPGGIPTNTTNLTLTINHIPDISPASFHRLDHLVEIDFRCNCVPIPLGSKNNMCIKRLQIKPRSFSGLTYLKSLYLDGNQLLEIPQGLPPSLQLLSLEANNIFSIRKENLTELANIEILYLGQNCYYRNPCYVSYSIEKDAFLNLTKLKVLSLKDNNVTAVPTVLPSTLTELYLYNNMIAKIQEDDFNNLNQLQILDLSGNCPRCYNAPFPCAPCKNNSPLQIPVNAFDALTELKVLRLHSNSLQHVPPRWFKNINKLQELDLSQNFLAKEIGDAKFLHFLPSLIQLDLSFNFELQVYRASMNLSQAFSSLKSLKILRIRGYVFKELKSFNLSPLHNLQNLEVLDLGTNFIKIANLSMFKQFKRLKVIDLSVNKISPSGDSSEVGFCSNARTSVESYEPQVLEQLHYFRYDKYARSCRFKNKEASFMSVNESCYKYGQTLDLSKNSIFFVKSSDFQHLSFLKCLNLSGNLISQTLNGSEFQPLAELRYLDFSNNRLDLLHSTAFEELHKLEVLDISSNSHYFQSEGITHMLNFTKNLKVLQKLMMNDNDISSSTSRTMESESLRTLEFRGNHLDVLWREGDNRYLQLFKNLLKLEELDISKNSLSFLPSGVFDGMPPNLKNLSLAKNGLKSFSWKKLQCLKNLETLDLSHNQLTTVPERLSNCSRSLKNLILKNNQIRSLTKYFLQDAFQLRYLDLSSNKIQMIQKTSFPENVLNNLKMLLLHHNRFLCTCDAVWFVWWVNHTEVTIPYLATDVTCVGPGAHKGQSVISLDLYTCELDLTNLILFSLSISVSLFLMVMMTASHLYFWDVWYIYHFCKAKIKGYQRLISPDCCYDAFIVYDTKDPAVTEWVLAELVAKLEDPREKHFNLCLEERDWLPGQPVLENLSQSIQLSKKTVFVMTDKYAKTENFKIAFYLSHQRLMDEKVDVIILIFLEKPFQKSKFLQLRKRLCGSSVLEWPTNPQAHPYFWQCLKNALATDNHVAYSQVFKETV
Description: Agonist activity at human TLR7 stably expressed in HEK293 cells cotransfected with secreted alkaline phosphatase assessed as induction of NFkappaB activation by quanti-blue SEAP reporter gene based spectrophotometric method. In kind it is cell-based. The gist of the method:
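HEK293 cells stably co-transfected with the matching human TLR (2, 3, 4, 5, 7, 8 or 9) and NF-κB/AP-1-driven secreted alkaline phosphatase were kept in selection medium. About 10^5 cells/ml were incubated with graded concentrations of stimulus. sAP was read at 620 nm with a chromogen in detection medium. EC50 came from four-parameter logistic fits on quadruplicates.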
In general terms: In a reporter assay the amount or activity of a reporter protein is the signal.

Test [2] deals with T2, Toll-like receptor 8 (Homo sapiens) (UniProt Q9NR97).
T2 sequence (whole entry): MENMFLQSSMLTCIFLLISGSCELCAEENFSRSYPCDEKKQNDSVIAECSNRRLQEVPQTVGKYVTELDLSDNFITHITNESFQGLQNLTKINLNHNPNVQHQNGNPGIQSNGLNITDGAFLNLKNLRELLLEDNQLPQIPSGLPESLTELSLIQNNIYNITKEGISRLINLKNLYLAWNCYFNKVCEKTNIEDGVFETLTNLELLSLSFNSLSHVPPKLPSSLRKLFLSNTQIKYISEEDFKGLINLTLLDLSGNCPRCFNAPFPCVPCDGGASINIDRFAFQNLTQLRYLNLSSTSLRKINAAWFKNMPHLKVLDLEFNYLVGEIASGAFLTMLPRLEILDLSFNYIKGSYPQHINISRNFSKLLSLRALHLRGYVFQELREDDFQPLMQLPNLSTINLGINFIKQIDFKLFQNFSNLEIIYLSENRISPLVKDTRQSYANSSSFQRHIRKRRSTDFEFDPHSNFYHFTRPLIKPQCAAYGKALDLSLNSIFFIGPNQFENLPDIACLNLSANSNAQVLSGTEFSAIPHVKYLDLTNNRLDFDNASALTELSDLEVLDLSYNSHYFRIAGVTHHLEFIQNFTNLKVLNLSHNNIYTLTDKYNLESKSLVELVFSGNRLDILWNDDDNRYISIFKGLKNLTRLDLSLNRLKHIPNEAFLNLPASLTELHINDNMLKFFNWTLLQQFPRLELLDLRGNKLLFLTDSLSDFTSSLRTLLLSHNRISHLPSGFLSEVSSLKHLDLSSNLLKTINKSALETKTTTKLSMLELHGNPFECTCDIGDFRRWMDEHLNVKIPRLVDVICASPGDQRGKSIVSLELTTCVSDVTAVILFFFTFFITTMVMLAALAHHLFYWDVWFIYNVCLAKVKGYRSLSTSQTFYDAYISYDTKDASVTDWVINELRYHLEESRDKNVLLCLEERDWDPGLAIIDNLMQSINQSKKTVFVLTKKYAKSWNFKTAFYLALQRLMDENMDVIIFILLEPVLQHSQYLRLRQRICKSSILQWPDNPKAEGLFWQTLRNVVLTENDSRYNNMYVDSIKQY
In words: Antagonist activity at human TLR8 stably expressed in HEK293 cells cotransfected with secreted alkaline phosphatase assessed as inhibition of compound 1f-induced NFkappaB activation by measuring reduction in SEAP level by quanti-blue SEAP reporter gene based spectrophotometric method. The test is classed as cell-based. The note with it: filed as antagonist. The gist of the method: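 Human TLR8/sAP HEK293 reporter cells were stimulated with 1f at 5 µg/mL in the presence of graded inhibitor concentrations. Reduction of secreted alkaline phosphatase was read spectrophotometrically at 620 nm.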

Test [3] has as its target T2, Toll-like receptor 8 (Homo sapiens). Description: Agonist activity at TLR8 in human PBMC cells assessed as induction of IL-1beta production incubated for 16 hrs by immunoassay. The test is classed as cell-based. Conditions: filed as agonist. The gist of the method:
(§1)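 Fresh human PBMCs isolated from venous blood, plated at 10^5 cells in 100 µL per well and stimulated for 16 h with graded concentrations of compound. Supernatants were collected by centrifugation and assayed in duplicate with a multiplexed cytokine/chemokine magnetic bead array.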

Test [4] has the same target. Description: Agonist activity at TLR8 in human PBMC cells assessed as induction of IL-12p40 production incubated for 16 hrs by immunoassay. Conditions: filed as agonist. The test is classed as cell-based. The gist of the method: as §1
Test [5] has the same target. Description: Agonist activity at TLR8 in human PBMC cells assessed as induction of MIP-1alpha production incubated for 16 hrs by immunoassay. In kind it is cell-based. Conditions: filed as agonist. The gist of the method: as §1
Test [6] has the same target. In words: Agonist activity at TLR8 in human PBMC cells assessed as induction of MIP-1beta production incubated for 16 hrs by immunoassay. The note with it: filed as agonist. In kind it is cell-based. The gist of the method: as §1
For test [7] the target is unchanged. Description: Agonist activity at TLR8 in human polymorphonuclear leucocyte cells assessed as induction of NF-kappaB phosphorylation at p65 subunit measured after 15 mins in presence of 10% FBS by Alexa fluor 647 dye based flow cytometry analysis. The note with it: in the assay text read “PE-Cy7 dye” for “Alexa fluor 647 dye”. In kind it is tissue-based. The gist of the method:
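Whole human blood with anticoagulant was added to serial compound dilutions in RPMI with 10% FBS and held at 37 °C for 15 min. Samples were lysed and fixed three times, permeabilized in ice-cold methanol for 30 min, then stained on ice for 60 min with anti-NF-κB p65-PECy7, p38MAPK-PE and ERK1/2-AlexaFluor 647. Flow cytometry acquired 100,000 gated events; monocytes and polymorphonuclear cells were gated.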
On the technique in general: A flow cytometer gives signals particle by particle.

SMILES strings stand for the structures. The source made the active and inactive calls. No cut-off for these calls is given here.

`CCCCCn1cc(-c2cccc(C)c2)nc1N`: in test [1], the result was inactive.
Still for that read-out and setting: as for `CCCCCn1cc(-c2ccc(C)cc2)nc1N`, the entry is “inactive”; as for `CCCCCn1cc(-c2cccc(F)c2)nc1N`, “inactive”; as for `CCCCCn1cc(-c2ccc(C)cc2C)nc1N`, “inactive”.
Still for that read-out and setting: as for `CCCCCn1cc(-c2cc(C)ccc2C)nc1N`, the entry is “inactive”; as for `CCCCCn1cc(-c2cccc(OC)c2)nc1N`, “inactive”.
Consider `CCCCCn1cc(-c2ccc(Cl)cc2)nc1N`, for which, in test [1], the outcome was inactive.
Still for that read-out and setting: as for `CCCCCn1cc(-c2ccccc2F)nc1N`, the entry is “inactive”.
As to `CCCCCn1c(-c2ccccc2)cnc1N.Cl`, the result in test [1] was inactive. The inhibition entry in test [2] is “Dose-dependent effect”.
On to `CCCCCn1cc(-c2ccccc2CO)nc1N`, for which the result in test [1] was inactive.
Regarding `CCCCCn1cc(Cc2ccccc2)nc1N`, the outcome in test [1] was inactive.
As for `CCCCCn1cc(-c2ccc(F)cc2)nc1N`, the result in test [3], in test [4] and in test [5] was Active. The Activity entry in test [6] is “Dose-dependent effect”. Besides, the outcome in test [7] and in test [1] was inactive.
`CCCCCn1cc(-c2ccccc2C(=O)OC)nc1N`: the outcome in test [1] was inactive.
`CCCCCn1cc(-c2cc(OC)c(OC)c(OC)c2)nc1N`: in test [1], the outcome was inactive.
Turning to `CCCCCn1cc(-c2ccccc2OCc2ccccc2)nc1N.Cl`, the result in test [1] was inactive. Besides, in test [2], the inhibition entry was “Dose-dependent effect”.
As to `CCCCCn1cc(-c2cccc3ccccc23)nc1N`, in test [1], the result was inactive.
The same measure, in the same setting: as for `CCCCCn1cc(-c2ccccc2OC)nc1N`, the entry is “inactive”; as for `CCCCCn1cc(-c2ccc(C(N)=O)cc2)nc1N`, “inactive”; as for `CCCCCn1cc(-c2ccc3ccccc3c2)nc1N`, “inactive”.
Still for that read-out and setting: as for `CCCCCn1cc(-c2ccc(-c3ccccc3)cc2)nc1N`, the entry is “inactive”; as for `CCCCCn1cc(-c2cccc(C(F)(F)F)c2)nc1N`, “inactive”.
As for `CCCCCn1cc(-c2ccccc2CC)nc1N`, the result in test [1] was inactive.
Still for that read-out and setting: the same measure for `CCCCCn1cc(-c2ccc(F)cc2C)nc1N`: “inactive”.
Turning to `CCCCCn1cc(-c2ccc(C(F)(F)F)cc2)nc1N`, the outcome in test [1] was inactive.
For the compound `CCCCCn1cc(-c2cccc(C)c2C)nc1N`, in test [1], the outcome was inactive.
With `CCCCCn1cc(CCc2ccccc2)nc1N`, the result in test [1] was inactive.
Same read-out and setting: as for `CCCCCn1cc(-c2cccnc2)nc1N`, the entry is “inactive”; as for `CCCCCn1cc(-c2ccccc2Cl)nc1N`, “inactive”; as for `CCCCCn1cc(-c2cccc(OC)c2OC)nc1N`, “inactive”.
Consider `CCCCCn1cc(-c2c(C)cccc2C)nc1N`, for which the outcome in test [1] was inactive.
As to `CCCCCn1cc(-c2cccc(Cl)c2)nc1N`, the result in test [1] was inactive.
For `CCCCCn1cc(-c2c(C)noc2C)nc1N`, the outcome in test [1] was inactive.
Still for that read-out and setting: the same measure for `CCCCCn1cc(-c2ccc(N)cc2)nc1N`: “inactive”; for `CCCCCn1cc(-c2ccccc2C)nc1N`: “inactive”.
On the same count and under the same terms, as for `CCCCCn1cc(-c2ccc(OC)cc2)nc1N`, the entry is “inactive”; as for `CCCCCn1c(N)nc(-c2ccccc2)c1-c1ccccc1`, “inactive”.
Take `CCCCCn1cc(-c2cccc(C)c2OC)nc1N`: in test [1], the outcome was inactive.
The same measure, in the same setting: as for `CCCCCn1cc(-c2ccc(OC)cc2C)nc1N`, the entry is “inactive”; as for `CCCCCn1ccnc1N`, “inactive”.
For the compound `CCCCCn1cc(-c2ccc(C(=O)OC)cc2)nc1N`, the result in test [1] was inactive.
Same read-out and setting: the same measure for `CCCCCn1cc(-c2ccccc2C(F)(F)F)nc1N`: “inactive”.
Turning to `CCCCCn1cc(-c2ccccc2)nc1N`, the result in test [3], in test [4], in test [5] and in test [6] was Active. For the same compound, the outcome in test [7] and in test [1] was inactive.
Consider `CCCCCn1cc(-c2ccccc2O)nc1N`, for which, in test [1], the result was inactive.
